Reference: ChEMBL document CHEMBL1143175, “Inactivation of human neutrophil elastase by 1,2,5-thiadiazolidin-3-one 1,1 dioxide-based sulfonamides” (Bioorg Med Chem, 2008)
Activity calls are given as the source filed them. No cut-off for these calls is given here.

What was measured:
[1] = target: T1, Myeloblastin (Homo sapiens) (UniProt P24158); assay: Ratio of Kinact to KI for human PR3
T1 sequence (whole entry): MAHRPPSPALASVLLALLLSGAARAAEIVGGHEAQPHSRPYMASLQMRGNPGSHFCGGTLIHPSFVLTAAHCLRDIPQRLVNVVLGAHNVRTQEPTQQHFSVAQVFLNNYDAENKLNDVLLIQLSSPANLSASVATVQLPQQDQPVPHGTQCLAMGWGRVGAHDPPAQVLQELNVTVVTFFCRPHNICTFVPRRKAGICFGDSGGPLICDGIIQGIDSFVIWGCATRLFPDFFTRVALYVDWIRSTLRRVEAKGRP
Outline: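 Human proteinase 3 (34.5 nM final) with inhibitor (8.6 µM final) and Boc-Ala-Ala-NVa-SBzl plus 5,5′-dithio-bis(2-nitrobenzoic acid) in 0.1 M HEPES/0.5 M NaCl, pH 7.25. Absorbance change monitored at 410 nm for 2 min; inhibitor:enzyme ratio 250.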

[2] = target: T2, Cathepsin G (Homo sapiens) (UniProt P08311); assay: Ratio of Kinact to KI for human cathepsin G
T2 sequence (whole entry): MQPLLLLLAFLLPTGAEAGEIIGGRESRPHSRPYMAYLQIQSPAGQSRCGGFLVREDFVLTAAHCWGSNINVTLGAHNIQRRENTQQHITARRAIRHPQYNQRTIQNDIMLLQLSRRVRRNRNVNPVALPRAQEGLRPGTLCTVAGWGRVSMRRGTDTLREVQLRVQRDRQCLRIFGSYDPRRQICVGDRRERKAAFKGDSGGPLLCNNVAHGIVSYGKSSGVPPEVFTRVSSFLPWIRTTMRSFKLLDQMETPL
Outline: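 Neutrophil cathepsin G incubated with inhibitor at an [I]/[E] ratio of 250 for 30 min. Substrate N-succinyl-Ala-Ala-Pro-Phe p-nitroanilide (85 mM stock in DMSO) then added, and absorbance monitored at 410 nm for 10 min.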

[3] = target: T3, Neutrophil elastase (Homo sapiens) (UniProt P08246); assay: Inhibition of human neutrophil elastase; conditions: TDE = time-dependent effect
T3 sequence (whole entry): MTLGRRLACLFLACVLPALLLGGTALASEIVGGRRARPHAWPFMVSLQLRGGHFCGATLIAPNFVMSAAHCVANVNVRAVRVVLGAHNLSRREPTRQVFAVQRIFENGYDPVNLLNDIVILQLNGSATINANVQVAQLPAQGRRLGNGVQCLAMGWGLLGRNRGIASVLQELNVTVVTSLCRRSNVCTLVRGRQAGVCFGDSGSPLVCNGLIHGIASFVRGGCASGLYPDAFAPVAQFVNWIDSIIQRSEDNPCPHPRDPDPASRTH
Outline: (§1)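 Human neutrophil elastase, progress curve method: 10 nM enzyme added to inhibitor plus 105 µM MeOSuc-Ala-Ala-Pro-Val p-nitroanilide in 0.1 M HEPES/0.5 M NaCl, pH 7.25, 2.5% DMSO. Absorbance followed at 410 nm for 10 min and fitted to the progress curve equation. Apparent second-order constants kinact/KI determined in duplicate.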

[4] = target: T3, Neutrophil elastase (Homo sapiens); assay: Ratio of Kinact to KI for human neutrophil elastase; outline: as §1
Bos taurus [5] = organism: Bos taurus; assay: Inhibition of bovine trypsin; conditions: TDE = time-dependent effect
Outline: (§2)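 Incubation method: bovine trypsin (5 µM final) incubated with excess inhibitor (0.125 mM final) in 0.025 M phosphate/0.1 M NaCl, pH 7.51, 1% DMSO, in a constant temperature bath. Aliquots taken over time, residual activity read with N-p-tosyl-Gly-Pro-Lys p-nitroanilide at 410 nm for 60 s. kobs from ln(v/v0) versus time, mean of two determinations, reported as kobs/[I].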

Bos taurus [6] = organism: Bos taurus; assay: Ratio of Kobs to [I] for bovine trypsin; outline: as §2

| Compound | Activity [1] | Activity [2] | Activity [3] | Ratio [4] | Activity (Bos taurus [5]) | Ratio (Bos taurus [6]) |
| --- | --- | --- | --- | --- | --- | --- |
| CCCC1C(=O)N(CS(=O)(=O)N[C@H](Cc2ccccc2)C(=O)OC)S(=O)(=O)N1C (some centres undefined) | inactive | inactive | tde | 9760 M⁻¹ s⁻¹ | tde | – |
| CCCC1C(=O)N(CS(=O)(=O)N[C@@H](Cc2ccccc2)C(=O)OC)S(=O)(=O)N1C (some centres undefined) | inactive | inactive | tde | 41800 M⁻¹ s⁻¹ | tde | 50 |
| CCCC1C(=O)N(CS(=O)(=O)N[C@@H](COCc2ccccc2)C(=O)OC)S(=O)(=O)N1C (some centres undefined) | inactive | inactive | tde | 16900 M⁻¹ s⁻¹ | tde | 60 |
| CCCC1C(=O)N(CS(=O)(=O)N[C@@H](CCCCNC(=O)OCc2ccccc2)C(=O)OC)S(=O)(=O)N1C (some centres undefined) | inactive | inactive | tde | 6900 M⁻¹ s⁻¹ | tde | – |

Continued, values first:

| Activity [1] | Activity [2] | Activity [3] | Ratio [4] | Activity (Bos taurus [5]) | Ratio (Bos taurus [6]) | Compound |
| --- | --- | --- | --- | --- | --- | --- |
| inactive | inactive | tde | 1100 M⁻¹ s⁻¹ | tde | 12 | CCCC1C(=O)N(CS(=O)(=O)N[C@@H](CO)C(=O)OC)S(=O)(=O)N1C (some centres undefined) |
| inactive | inactive | tde | 34600 M⁻¹ s⁻¹ | tde | 19 | CCCC1C(=O)N(CS(=O)(=O)N[C@@H](CCC)C(=O)OC)S(=O)(=O)N1C (some centres undefined) |
| inactive | inactive | tde | 1050 M⁻¹ s⁻¹ | tde | – | CCCC1C(=O)N(CS(=O)(=O)N[C@@H](C)C(=O)OC)S(=O)(=O)N1C (some centres undefined) |
| inactive | inactive | tde | 12900 M⁻¹ s⁻¹ | tde | – | CCCC1C(=O)N(CS(=O)(=O)N[C@@H](CCCCN)C(=O)OC)S(=O)(=O)N1C (some centres undefined) |
